According to ChEMBL document CHEMBL1799931, “Synthesis, evaluation and metabolic studies of radiotracers containing a 4-(4-[18F]-fluorobenzyl)piperidin-1-yl moiety for the PET imaging of NR2B NMDA receptors” (Eur J Med Chem, 2011):

Key:
[1] = target: T1, Glutamate NMDA receptor; GRIN1/GRIN2B (Homo sapiens, UniProt Q05586+Q13224); assay: Antagonist activity against NR1a/NR2B receptor transfected in human HEK293 cells assessed as inhibition of NMDA-induced Ca2+ influx; assay type: functional, cell-based
[2] = Half life in rat plasma; assay type: ADME, cell-free
Rattus norvegicus [3] = assay: Analgesic activity against carrageenan-induced mechanical hyperalgesia in iv dosed rat; assay type: functional
Mus musculus = assay: Analgesic activity in po dosed mouse assessed as licking behavior measured after 20 to 25 mins by formalin test; assay type: functional, organism-based; settings: Mus musculus, po; read-out: ED50
[4] = target: T1, Glutamate NMDA receptor; GRIN1/GRIN2B; assay: Displacement of [3H]-Ro-256981 from recombinant NR1/NR2B receptor; assay type: protein-complex assay
Brain = assay: Biodistribution in Sprague-Dawley rat brain at 3.2 to 18.6 MBq, iv after 90 mins by micro PET analysis; assay type: ADME, organism-based; settings: in vivo, 1.5 h
Summary of the method: (§1)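 Male Sprague-Dawley rats (235-310 g) under isoflurane got 18F radiotracer (3.2-18.6 MBq) by tail-vein catheter, n = 2. Dynamic microPET scan for 90 min, then ex vivo tissue counting at 90 min post-injection. Values are %ID/g ± SEM.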

Rattus norvegicus [5] = assay: Biodistribution in Sprague-Dawley rat bladder at 3.2 to 18.6 MBq, iv after 90 mins by micro PET analysis; assay type: ADME, organism-based, Urinary bladder; settings: in vivo, 1.5 h; summary of the method: as §1
Spleen = assay: Biodistribution in Sprague-Dawley rat spleen at 3.2 to 18.6 MBq, iv after 90 mins by micro PET analysis; assay type: ADME, organism-based; settings: in vivo, 1.5 h; summary of the method: as §1
Bone = assay: Biodistribution in Sprague-Dawley rat bone at 3.2 to 18.6 MBq, iv after 90 mins by micro PET analysis; assay type: ADME, organism-based, Bone element; settings: in vivo, 1.5 h; summary of the method: as §1
Lung = assay: Biodistribution in Sprague-Dawley rat lung at 3.2 to 18.6 MBq, iv after 90 mins by micro PET analysis; assay type: ADME, organism-based; settings: in vivo, 1.5 h; summary of the method: as §1
Liver = assay: Biodistribution in Sprague-Dawley rat liver at 3.2 to 18.6 MBq, iv after 90 mins by micro PET analysis; assay type: ADME, organism-based; settings: in vivo, 1.5 h; summary of the method: as §1
Heart = assay: Biodistribution in Sprague-Dawley rat heart at 3.2 to 18.6 MBq, iv after 90 mins by micro PET analysis; assay type: ADME, organism-based; settings: in vivo, 1.5 h; summary of the method: as §1
Pancreas = assay: Biodistribution in Sprague-Dawley rat pancreas at 3.2 to 18.6 MBq, iv after 90 mins by micro PET analysis; assay type: ADME, organism-based; settings: in vivo, 1.5 h; summary of the method: as §1
[6] = Metabolic stability in Sprague-Dawley rat plasma assessed as half life by radio thin layer chromatography analysis; assay type: ADME, cell-free
Summary of the method: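 Anesthetized male Sprague-Dawley rats (235-330 g) given radiotracer (3.2-15.1 MBq). Femoral arterial blood was sampled over 90 min and plasma gamma-counted. Plasma was diluted with acetonitrile, centrifuged and run on silica radio-TLC with cold reference, giving parent and radiometabolite fractions.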

[7] = Biodistribution in Sprague-Dawley rat fat at 3.2 to 18.6 MBq, iv after 90 mins by micro PET analysis; assay type: ADME, organism-based, Adipose tissue; settings: in vivo, 1.5 h; summary of the method: as §1
Muscle tissue = assay: Biodistribution in Sprague-Dawley rat muscle at 3.2 to 18.6 MBq, iv after 90 mins by micro PET analysis; assay type: ADME, organism-based; settings: in vivo, 1.5 h; summary of the method: as §1
[8] = Biodistribution in Sprague-Dawley rat urine at 3.2 to 18.6 MBq, iv after 90 mins by micro PET analysis; assay type: ADME, organism-based; settings: in vivo, 1.5 h; summary of the method: as §1
Rattus norvegicus [9] = assay: Biodistribution in Sprague-Dawley rat cartilage at 3.2 to 18.6 MBq, iv after 90 mins by micro PET analysis; assay type: ADME, organism-based, Cartilage tissue; settings: in vivo, 1.5 h; summary of the method: as §1
Intestine = assay: Biodistribution in Sprague-Dawley rat intestine at 3.2 to 18.6 MBq, iv after 90 mins by micro PET analysis; assay type: ADME, organism-based; settings: in vivo, 1.5 h; summary of the method: as §1
Thymus = assay: Biodistribution in Sprague-Dawley rat thymus at 3.2 to 18.6 MBq, iv after 90 mins by micro PET analysis; assay type: ADME, organism-based; settings: in vivo, 1.5 h; summary of the method: as §1
Kidney = assay: Biodistribution in Sprague-Dawley rat kidney at 3.2 to 18.6 MBq, iv after 90 mins by micro PET analysis; assay type: ADME, organism-based; settings: in vivo, 1.5 h; summary of the method: as §1
[10] = target: Glutamate NMDA receptor; GRIN1/GRIN2A (Homo sapiens) (UniProt Q05586+Q12879); assay: Antagonist activity against NR1a/NR2A receptor transfected in human HEK293 cells assessed as inhibition of NMDA-induced Ca2+ influx at 10 uM; assay type: functional, cell-based
Summary of the method: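 HEK293 cells co-transfected 1:1 with NR1-1a plus NR2A-GFP or NR2B-GFP, D-APV (100 µM) after transfection, used at 24 h. Cells loaded with Fura-2/AM 45 min at 37 °C, then held in HBBSS with glycine, pH 7.45, at room temperature under perfusion. NMDA 100 µM for 30 s; ligands applied 60 s before and during.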

T1 sequence (Q13224 whole entry, other chains not shown): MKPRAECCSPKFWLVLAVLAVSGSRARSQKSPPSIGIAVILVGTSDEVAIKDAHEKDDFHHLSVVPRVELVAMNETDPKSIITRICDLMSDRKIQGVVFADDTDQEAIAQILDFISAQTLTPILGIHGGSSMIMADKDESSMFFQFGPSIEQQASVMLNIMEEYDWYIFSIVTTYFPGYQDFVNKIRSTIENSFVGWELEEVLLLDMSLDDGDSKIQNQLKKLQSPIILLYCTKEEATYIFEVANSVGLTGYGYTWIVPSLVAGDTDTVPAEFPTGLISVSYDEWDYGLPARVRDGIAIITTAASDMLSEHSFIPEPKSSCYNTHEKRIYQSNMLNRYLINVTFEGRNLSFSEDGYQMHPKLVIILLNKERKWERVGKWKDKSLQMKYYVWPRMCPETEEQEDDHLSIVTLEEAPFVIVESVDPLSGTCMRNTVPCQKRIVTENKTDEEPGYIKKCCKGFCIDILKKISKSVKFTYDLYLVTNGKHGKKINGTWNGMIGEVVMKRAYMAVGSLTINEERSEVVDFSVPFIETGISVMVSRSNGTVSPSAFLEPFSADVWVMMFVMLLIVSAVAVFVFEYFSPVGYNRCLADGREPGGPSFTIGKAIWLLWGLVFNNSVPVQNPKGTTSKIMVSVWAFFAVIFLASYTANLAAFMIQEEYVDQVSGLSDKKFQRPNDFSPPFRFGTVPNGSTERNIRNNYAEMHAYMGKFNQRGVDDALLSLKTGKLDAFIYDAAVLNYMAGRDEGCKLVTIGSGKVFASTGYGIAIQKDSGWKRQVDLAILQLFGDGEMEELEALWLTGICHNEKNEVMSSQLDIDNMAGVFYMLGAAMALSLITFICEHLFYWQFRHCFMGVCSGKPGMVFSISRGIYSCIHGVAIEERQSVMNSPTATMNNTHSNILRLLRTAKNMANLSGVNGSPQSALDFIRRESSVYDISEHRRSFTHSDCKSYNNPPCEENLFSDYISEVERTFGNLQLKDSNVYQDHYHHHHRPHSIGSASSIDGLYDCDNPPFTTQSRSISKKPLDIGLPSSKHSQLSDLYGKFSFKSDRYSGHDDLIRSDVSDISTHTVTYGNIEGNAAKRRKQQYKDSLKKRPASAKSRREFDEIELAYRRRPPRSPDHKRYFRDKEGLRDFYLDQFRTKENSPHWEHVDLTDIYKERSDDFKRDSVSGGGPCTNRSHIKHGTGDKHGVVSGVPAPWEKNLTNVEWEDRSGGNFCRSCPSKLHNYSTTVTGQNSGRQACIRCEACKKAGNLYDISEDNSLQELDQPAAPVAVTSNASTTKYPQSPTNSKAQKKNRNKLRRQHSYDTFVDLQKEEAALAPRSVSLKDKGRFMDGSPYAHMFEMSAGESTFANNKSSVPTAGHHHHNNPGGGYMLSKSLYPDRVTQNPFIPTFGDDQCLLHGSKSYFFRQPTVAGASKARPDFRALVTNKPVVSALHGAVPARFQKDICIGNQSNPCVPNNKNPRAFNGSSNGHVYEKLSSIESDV

For `Oc1ccc2nc(CN3CCC(Cc4ccccc4)CC3)[nH]c2c1`, the IC50 [1] was 209 nM, the half-life [2] was > 480 min and the ED50 (Rattus norvegicus [3]) was 3.3 mg/kg.
Compound `O=C(Nc1ccc2[nH]c(O)nc2c1)C(=O)N1CCC(Cc2ccc(F)cc2)CC1` has an ED50 (Mus musculus) of 0.5 mg/kg and an IC50 [4] of 5 nM.
Compound `[18F]c1ccc(CC2CCNCC2)cc1` has a Drug uptake (Brain) of 0.395 % ID/g, a Drug uptake (Rattus norvegicus [5]) of 0.542 % ID/g and a Drug uptake (Spleen) of 0.322 % ID/g. The Drug uptake (Bone) was 0.75 % ID/g, the Drug uptake (Lung) was 0.507 % ID/g and the Drug uptake (Liver) was 2.307 % ID/g. For the same compound, the Drug uptake (Heart) was 0.135 % ID/g, the Drug uptake (Pancreas) was 0.285 % ID/g and the half-life [6] was 10 min. It also gave a Drug uptake [7] of 0.052 % ID/g, a Drug uptake (Muscle tissue) of 0.145 % ID/g and a Drug uptake [8] of 10.125 % ID/g. The Drug uptake (Rattus norvegicus [9]) was 2.312 % ID/g, the Drug uptake (Intestine) was 0.902 % ID/g and the Drug uptake (Thymus) was 0.187 % ID/g. For the same compound, the Drug uptake (Kidney) was 1.206 % ID/g.
With `O=C(Nc1ccc2[nH]c(=O)sc2c1)C(=O)N1CCC(Cc2ccc(F)cc2)CC1` the IC50 [1] was 840 nM and the inhibition [10] was 13.2%.
